In ChEMBL document CHEMBL5543163, “Druglike, 18F-labeled PET Tracers Targeting Fibroblast Activation Protein” (J Med Chem, 2024):
Each block holds one compound with its values, some of them ahead of it.

What was measured:
Dipeptidyl peptidase 8 = Dipeptidyl peptidase 8 (Homo sapiens, UniProt Q6V1X1); test: Inhibition of DPP8 (unknown origin)
[1] = Ratio of drug level in tumor to muscle of female nude mouse harboring null mutation of CD1 antigen complex xenografted with human U-87 MG cells at 5 to 7.4 MBq, iv measured at 60 mins postinjection by gamma counter analysis; type: ADME, organism-based; conditions: in vivo, 1 h, dose 5-7.4 MBq
In short: (§1)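 Subcutaneous U-87MG xenografts (5×10^6 cells in DPBS, hind flank) were grown in female CD1 nude mice to about 200 mm3. After tail-vein radiotracer injection and a 60 min dynamic PET scan, tissues were harvested at 60 min p.i. and γ-counted (%ID/g). Tumor-to-tissue ratios are means ± SD of individual ratios, n=4 per tracer.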

[2] = Drug uptake in tumor of female nude mouse harboring null mutation of CD1 antigen complex xenografted with FAP-negative human HT-29 cells at 5 to 7.4 MBq, iv measured after 60 mins by autoradiography; type: ADME, organism-based, Neoplasm; conditions: in vivo, 1 h, dose 5-7.4 MBq
In short: (§2)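 Right after imaging and γ-counting, tumors from HT29 or U-87MG xenografts were snap-frozen and embedded in OCT. Sections of 100 µm were exposed overnight to phosphor screens. Non-blocked tumors were compared with tumors from mice pre-injected with the FAP inhibitor.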

[3] = Drug uptake in tumor of female nude mouse harboring null mutation of CD1 antigen complex xenografted with human U-87 MG cells with increased FAP positive tumor area at 5 to 7.4 MBq, iv measured after 60 mins by immunohistochemistry analysis; type: ADME, organism-based, Neoplasm; conditions: in vivo, 1 h, dose 5-7.4 MBq
[4] = Drug uptake in blood of female nude mouse harboring null mutation of CD1 antigen complex at 5.1 to 7.4 MBq, iv measured after 15 to 60 mins by gamma counter analysis; type: ADME, organism-based; conditions: in vivo, dose lower 5.1 MBq, time lower 15 min, dose upper 7.4 MBq, time upper 60 min
In short: (§3)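 Female CD1 nude mice, 6–8 weeks old (20–25 g), received the radiotracer through the lateral tail vein. At 15, 30 and 60 min p.i. (n = 3 per time point) blood was drawn by cardiac puncture and the animals were euthanized. Organs were excised, weighed and γ-counted. Uptake is expressed as %ID/g.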

[5] = Stability in female nude mouse harboring null mutation of CD1 antigen complex assessed as compound remaining at 5.1 to 7.4 MBq, iv measured at 60 mins by radio-HPLC analysis; type: ADME, organism-based; conditions: in vivo, dose 5.1-7.4 MBq, read-out: Stability
In short: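 Female CD1 nude mice received 5.1–7.4 MBq i.v. EDTA blood collected at 15, 30 and 60 min p.i. (n=3 per time point) was centrifuged to plasma, deproteinized with cold ACN and centrifuged. The supernatant was analyzed by radio-HPLC with 30 s fractions γ-counted to give the percent intact tracer.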

[6] = Stability in CD1 mouse plasma assessed as compound remaining at 185 kBq measured upto 60 mins by radio-HPLC analysis; type: ADME, cell-free; conditions: read-out: Stability
In short: (§4)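 Radiotracer was incubated at 37 °C for up to 60 min in PBS (0.01 M, pH 7.4) or in mouse plasma. Samples were deproteinized with an equal volume of cold ACN and centrifuged. The supernatant was analyzed by radio-HPLC with 30 s fractions γ-counted to give the intact fraction. Triplicates.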

[7] = Drug uptake in bone structures of female nude mouse harboring null mutation of CD1 antigen complex xenografted with human U-87 MG cells at 5 to 7.4 MBq, iv measured after 60 mins by gamma counter analysis; type: ADME, organism-based, Bone element; conditions: in vivo, 1 h, dose 5-7.4 MBq
[8] = Stability in PBS assessed as drug degradation at 185 kBq measured upto 60 mins by radio-HPLC analysis; type: physicochemical; conditions: buffer, 1 h; in short: as §4
[9] = Drug uptake in urinary bladder of female nude mouse harboring null mutation of CD1 antigen complex assessed as increase in renal excretion at 5.1 to 7.4 MBq, iv measured after 15 to 60 mins by gamma counter analysis; type: ADME, organism-based; conditions: in vivo, dose lower 5.1 MBq, time lower 15 min, dose upper 7.4 MBq, time upper 60 min; in short: as §3
[10] = Drug uptake in tumor of female nude mouse harboring null mutation of CD1 antigen complex xenografted with human HT-29 cells with decreased FAP positive tumor area at 5 to 7.4 MBq, iv measured after 60 mins by immunohistochemistry analysis; type: ADME, organism-based, Neoplasm; conditions: in vivo, 1 h, dose 5-7.4 MBq
[11] = Ratio of drug level in tumor to liver of female nude mouse harboring null mutation of CD1 antigen complex xenografted with human U-87 MG cells at 5 to 7.4 MBq, iv measured at 60 mins postinjection by gamma counter analysis; type: ADME, organism-based; conditions: in vivo, 1 h, dose 5-7.4 MBq; in short: as §1
[12] = Drug uptake in tumor of female nude mouse harboring null mutation of CD1 antigen complex xenografted with human U-87 MG cells at 5 to 7.4 MBq, iv measured after 60 mins by autoradiography; type: ADME, organism-based, Neoplasm; conditions: in vivo, 1 h, dose 5-7.4 MBq; in short: as §2
[13] = Drug uptake in kidney of female nude mouse harboring null mutation of CD1 antigen complex assessed as increase in renal excretion at 5.1 to 7.4 MBq, iv measured after 15 to 60 mins by gamma counter analysis; type: ADME, organism-based; conditions: in vivo, dose lower 5.1 MBq, time lower 15 min, dose upper 7.4 MBq, time upper 60 min; in short: as §3
[14] = Ratio of drug level in tumor to blood of female nude mouse harboring null mutation of CD1 antigen complex xenografted with human U-87 MG cells at 5 to 7.4 MBq, iv measured at 60 mins postinjection by gamma counter analysis; type: ADME, organism-based; conditions: tumour, 1 h, dose 5-7.4 MBq; in short: as §1
[15] = Stability in PBS assessed as compound remaining at 185 kBq measured upto 60 mins by radio-HPLC analysis; type: physicochemical; conditions: read-out: Stability; in short: as §4
[16] = Drug uptake in large intestine of female nude mouse harboring null mutation of CD1 antigen complex assessed as increase in renal excretion at 5.1 to 7.4 MBq, iv measured at 60 mins by gamma counter analysis; type: ADME, organism-based; conditions: in vivo, 1 h, dose 5.1-7.4 MBq; in short: as §3
[17] = Ratio of drug level in tumor to small intestine of female nude mouse harboring null mutation of CD1 antigen complex xenografted with human U-87 MG cells at 5 to 7.4 MBq, iv measured at 60 mins postinjection by gamma counter analysis; type: ADME, organism-based; conditions: in vivo, 1 h, dose 5-7.4 MBq; in short: as §1
[18] = Drug uptake in intestine of female nude mouse harboring null mutation of CD1 antigen complex at 5.1 to 7.4 MBq, iv measured after 15 to 60 mins by gamma counter analysis; type: ADME, organism-based; conditions: in vivo, dose lower 5.1 MBq, time lower 15 min, dose upper 7.4 MBq, time upper 60 min; in short: as §3
[19] = Drug uptake in tumor of female nude mouse harboring null mutation of CD1 antigen complex xenografted with human U-87 MG cells at 5 to 7.4 MBq, iv measured at 60 mins by PET/CT analysis; type: ADME, organism-based, Neoplasm; conditions: in vivo, 1 h, dose 5-7.4 MBq
In short: (§5)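 U-87MG xenografts (5×10^6 cells, subcutaneous flank) were grown in female CD1 nude mice to about 200 mm3. Dynamic whole-body PET over 60 min p.i. was followed by CT. Images were reconstructed with OSEM 3D and expressed as %ID/mL to give time-activity curves. For blocking, the FAP inhibitor (5 mg/kg) was given via the tail vein 30 min before the tracer; n=4.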

[20] = Stability in CD1 mouse plasma assessed as drug degradation at 185 kBq measured upto 60 mins by radio-HPLC analysis; type: ADME, cell-free; conditions: 1 h; in short: as §4
[21] = Drug uptake in tumor of female nude mouse harboring null mutation of CD1 antigen complex xenografted with human U-87 MG cells at 5 to 7.4 MBq, iv pretreated with (S)-N-(2-(2-cyano-4,4-difluoropyrrolidin-1-yl)-2-oxoethyl)quinoline-4-carboxamide for 30 mins followed by radioligand addition and measured measured after 60 mins by PET/CT analysis; type: ADME, organism-based, Neoplasm; conditions: in vivo, 1 h, dose 5-7.4 MBq; in short: as §5
[22] = Drug uptake in liver of female nude mouse harboring null mutation of CD1 antigen complex at 5.1 to 7.4 MBq, iv measured after 15 to 60 mins by gamma counter analysis; type: ADME, organism-based; conditions: in vivo, dose lower 5.1 MBq, time lower 15 min, dose upper 7.4 MBq, time upper 60 min; in short: as §3
[23] = Drug uptake in tibia of female nude mouse harboring null mutation of CD1 antigen complex xenografted with human U-87 MG cells at 5 to 7.4 MBq, iv measured after 60 mins by gamma counter analysis; type: ADME, organism-based; conditions: in vivo, 1 h, dose 5-7.4 MBq
[24] = Octanol/water partition coefficient, logD of compound at 74 kBq incubated for 2 mins by gamma counter method; type: physicochemical
In short: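 Octanol and PBS phases were mixed and vortexed for 2 min, then centrifuged at 3,000 rpm for 10 min. Aliquots of 0.5 mL from each phase were γ-counted and corrected for mass and density. LogD was taken as log10 of the octanol/PBS radioactivity ratio.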

[25] = Drug uptake in skull of female nude mouse harboring null mutation of CD1 antigen complex xenografted with human U-87 MG cells at 5 to 7.4 MBq, iv measured after 60 mins by gamma counter analysis; type: ADME, organism-based; conditions: in vivo, 1 h, dose 5-7.4 MBq

Sequence of Dipeptidyl peptidase 8 (Q6V1X1 whole entry): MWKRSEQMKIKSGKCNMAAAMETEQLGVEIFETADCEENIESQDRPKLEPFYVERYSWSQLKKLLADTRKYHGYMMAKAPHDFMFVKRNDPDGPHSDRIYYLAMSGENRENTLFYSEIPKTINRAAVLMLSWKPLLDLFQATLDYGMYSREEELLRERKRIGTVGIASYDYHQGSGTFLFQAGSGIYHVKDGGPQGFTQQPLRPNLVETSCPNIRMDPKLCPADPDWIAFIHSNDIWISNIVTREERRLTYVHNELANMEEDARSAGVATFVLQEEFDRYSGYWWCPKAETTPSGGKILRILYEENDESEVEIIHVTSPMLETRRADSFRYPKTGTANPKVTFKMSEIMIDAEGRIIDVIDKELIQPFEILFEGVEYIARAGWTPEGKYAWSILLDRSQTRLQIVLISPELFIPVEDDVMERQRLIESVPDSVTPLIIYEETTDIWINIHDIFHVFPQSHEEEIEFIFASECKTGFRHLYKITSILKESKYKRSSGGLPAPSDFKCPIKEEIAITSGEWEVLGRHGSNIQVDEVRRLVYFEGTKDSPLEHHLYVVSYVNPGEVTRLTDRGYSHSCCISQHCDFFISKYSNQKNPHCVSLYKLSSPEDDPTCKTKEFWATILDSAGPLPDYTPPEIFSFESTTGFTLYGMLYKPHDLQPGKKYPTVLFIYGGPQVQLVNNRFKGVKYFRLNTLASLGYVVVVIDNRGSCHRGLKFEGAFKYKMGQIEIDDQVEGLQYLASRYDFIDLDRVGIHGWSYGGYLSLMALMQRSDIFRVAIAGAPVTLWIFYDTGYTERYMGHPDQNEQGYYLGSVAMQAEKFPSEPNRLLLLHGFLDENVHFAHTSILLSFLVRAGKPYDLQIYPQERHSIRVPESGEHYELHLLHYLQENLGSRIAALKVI

IC50 (Dipeptidyl peptidase 8): 4.7 µM
Compound: N#C[C@@H]1CC(F)(F)CN1C(=O)CNC(=O)c1ccnc2ccccc12

Ratio [1]: 6.54
Drug uptake [2]: Active
Drug uptake [3]: Active
Drug uptake [4]: 0.24 % ID/g
remaining at 1 h [5]: 56.5%
remaining at 1 h, 185 kBq [6]: > 70%
Drug uptake [7]: Active
Stability [8]: Stable
Drug uptake [9]: Active
Drug uptake [10]: Not Active
Ratio [11]: 4.77
Drug uptake [12]: Active
Drug uptake [13]: Active
Ratio [14]: 6.35
remaining at 1 h, 185 kBq [15]: > 70%
Drug uptake [16]: 0.38 % ID/g
Ratio [17]: 2.43
Drug uptake [18]: Active
Drug uptake [19]: 10.16 %ID/ml
Stability [20]: Stable
Drug uptake [21]: Not Active
Drug uptake [22]: Active
Drug uptake [23]: 4.33 % ID/g
logD at 2 min [24]: -1.77
Drug uptake [25]: Active
Compound: [2H]C([2H])([18F])[N+](C)(C)CCCOc1ccc2nccc(C(=O)NCC(=O)N3CC(F)(F)C[C@H]3C#N)c2c1
